Test results as given in ChEMBL document CHEMBL1125226, “Antineoplastic activity of didemnin congeners: nordidemnin and modified chain analogues” (1991).
Converted amounts (≈) assume the structure as drawn.

Assays:
L1210 [1] = assay: In vitro cytostatic activity determined on L1210 leukemia cells at 24 hours.; assay type: functional; details: Mus musculus, L1210, 24 h; read-out: ID50 (the source's name)
Method in brief: (§1)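 Log-phase L1210 cells were seeded at 0.8 × 10⁵ cells/mL in RPMI 1640 with 20% heat-inactivated horse serum, 2 mmol/L L-glutamine, streptomycin and penicillin. Drugs in ethanol (0.5% final) were tested at several concentrations.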

L1210 [2] = assay: In vitro cytostatic activity determined on L1210 leukemia cells at 48 hours.; assay type: functional; details: Mus musculus, L1210, 48 h; read-out: ID50 (the source's name); method in brief: as §1
P388 [3] = assay: Antitumor activity against P388 Leukemia from CDF1 female mice as Median survival time of treated mice at a dose of 0.12 mg/kg/day; assay type: functional, Mus musculus
Method in brief: (§2)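 CDF1 female mice (BALB/c ♀ × DBA/2 ♂) given 10⁶ P388 cells ip on day 0. Drug in 2% methanol given ip on days 1, 5 and 9, 10 mice per group and more controls. Toxicity is survivors on day 5, with weight change between days 1 and 5. Mortality followed 30 days. T/C% is treated over control median survival (NCI method), significant at ≥125%.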

P388 [4] = assay: Antitumor activity against P388 Leukemia from CDF1 female mice as Median survival time of treated mice at a dose of 0.75 mg/kg/day; assay type: functional, Mus musculus; method in brief: as §2
P388 [5] = assay: Antitumor activity against P388 Leukemia from CDF1 female mice as average weight change of animals between day 1 and day 5 after tumor implementation at a dose of 0.12 mg/kg/day; assay type: functional, Mus musculus
Method in brief: (§3)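 P388 leukemia: CDF1 female mice were inoculated ip with 10⁶ cells on day 0. Treatment in 2% methanol was given ip on days 1, 5 and 9, with 10 mice per group and a larger control group. Body weight was recorded on days 1 and 5 post-implant, and the average change was reported.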

P388 [6] = assay: Antitumor activity against P388 Leukemia from CDF1 female mice as average weight change of animals between day 1 and day 5 after tumor implementation at a dose of 0.75 mg/kg/day; assay type: functional, Mus musculus; method in brief: as §3
P388 [7] = assay: Antitumor activity against P388 Leukemia from CDF1 female mice (T/C) as median survival time of treated mice (T) over that of control mice (C) at a dose of 0.75 mg/kg/day; assay type: functional, Mus musculus; method in brief: as §2
P388 [8] = assay: Antitumor activity against P388 Leukemia from CDF1 female mice (T/C) as median survival time of treated mice (T) over that of control mice (C) at a dose of 0.12 mg/kg/day; assay type: functional, Mus musculus; method in brief: as §2
P388 [9] = assay: Antitumor activity against P388 Leukemia from CDF1 female mice as the number of survivors on day 5 at a dose of 0.75 mg/kg/day; assay type: functional, Mus musculus; method in brief: as §2

| Structure (SMILES) | IC50 (L1210 [1]) [ng/mL] | IC50 (L1210 [2]) [ng/mL] | median survival time, days (P388 [3]) | median survival time, days (P388 [4]) | Body weight change (P388 [5]) [g] | Body weight change (P388 [6]) [g] | T/C (P388 [7]) [%] | T/C (P388 [8]) [%] | Toxicity (P388 [9]) |
| --- | --- | --- | --- | --- | --- | --- | --- | --- | --- |
| COc1ccc(C[C@H]2C(=O)O[C@H](C)[C@H](NC(=O)[C@@H](CC(C)C)N(C)C(=O)C3CCCN3C(=O)[C@H](O)c3ccccc3)C(=O)NC(C(C)C)[C@H](O)CC(=O)O[C@@H](C(C)C)C(=O)[C@H](C)C(=O)N[C@@H](CC(C)C)C(=O)N3CCC[C@H]3C(=O)N2C)cc1 (some centres not stated) | 2 (≈ 1.72 nM) | 1.3 (≈ 1.12 nM) | 16 | 19 | 0.2 | -1.5 | 159 | 134 | 1 |
| COc1ccc(C[C@H]2C(=O)O[C@H](C)C(NC(=O)[C@H](CC(C)C)N(C)C(=O)C3CCCN3C(=O)[C@@H](C)O)C(=O)NC(C(C)C)[C@H](O)CC(=O)O[C@@H](C(C)C)C(=O)[C@H](C)C(=O)N[C@@H](CC(C)C)C(=O)N3CCC[C@H]3C(=O)N2C)cc1 (some centres not stated) | 1260 (≈ 1150 nM) | 589 (≈ 536 nM) |  |  |  |  |  |  |  |
| CCCCCCCCCCCCCCCC(=O)N1CCCC1C(=O)N(C)[C@H](CC(C)C)C(=O)N[C@@H]1C(=O)NC(C(C)C)[C@H](O)CC(=O)O[C@@H](C(C)C)C(=O)[C@H](C)C(=O)N[C@@H](CC(C)C)C(=O)N2CCC[C@H]2C(=O)N(C)[C@@H](Cc2ccc(OC)cc2)C(=O)O[C@@H]1C (some centres not stated) | > 1000 | > 1000 |  |  |  |  |  |  |  |
| COc1ccc(C[C@H]2C(=O)O[C@H](C)[C@H](NC(=O)[C@@H](CC(C)C)N(C)C(=O)C3CCCN3C(=O)CCc3ccc(O)cc3)C(=O)NC(C(C)C)[C@H](O)CC(=O)O[C@@H](C(C)C)C(=O)[C@H](C)C(=O)N[C@@H](CC(C)C)C(=O)N3CCC[C@H]3C(=O)N2C)cc1 (some centres not stated) | 4.8 (≈ 4.09 nM) | 1.5 (≈ 1.28 nM) | 14.7 | 18.7 | 0.2 | -1.1 | 157 | 123 | 1 |
